Laboratory results from ChEMBL document CHEMBL3421605, “Structure-activity relationship studies of SEN12333 analogues: determination of the optimal requirements for binding affinities at α7 nAChRs through incorporation of known structural motifs” (Eur J Med Chem, 2015).

Legend:
[1] = biological target: T1, Neuronal acetylcholine receptor subunit alpha-7 (Rattus norvegicus, UniProt Q05941); test: Displacement of [3H]epibatidine from rat alpha7 nAChR transfected in HEK293 cells by liquid scintillation counting; assay type: cell-based
Outline: (§1)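 Stably transfected HEK293 cells scraped at >80% confluence into 50 mM Tris·HCl pH 7.4 at 4 °C and spun at 10,000 g. Pellet homogenised and spun at 36,000 g for 10 min at 4 °C, then resuspended. Competition against racemic [3H]epibatidine at ~500 pM (α3β4, α4β2) or ~2 nM (α7). Nonspecific binding with 300 µM nicotine. GF/C filters pretreated with 0.5% PEI. Ki derived.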

[2] = biological target: Neuronal acetylcholine receptor; alpha3/beta4 (Rattus norvegicus, UniProt P04757+P12392); test: Displacement of [3H]epibatidine from rat alpha3beta4 nAChR transfected in HEK293 cells by liquid scintillation counting; assay type: cell-based; outline: as §1
[3] = biological target: Neuronal acetylcholine receptor; alpha4/beta2 (Rattus norvegicus, UniProt P09483+P12390); test: Displacement of [3H]epibatidine from rat alpha4beta2 nAChR transfected in HEK293 cells by liquid scintillation counting; assay type: cell-based; outline: as §1
[4] = biological target: T1, Neuronal acetylcholine receptor subunit alpha-7; test: Agonist activity at rat alpha7 nAChR expressed in GH4C1 cells by fluorescent calcium assay; assay type: cell-based, GH4-C1
Outline: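 GH4C1 cells stably expressing rat α7 loaded with Fluo4 Direct dye. Baseline fluorescence read, then compound added, and peak/base ratios taken; >1.00 taken as agonism. Tested at 0.03, 0.1, 0.3, 1, 3 and 10 µM (one compound at 0.001–0.3 µM), n = 3. EC50 from dose–response curves.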

[5] = biological target: Neuronal acetylcholine receptor subunit alpha-7 (Rattus norvegicus) (UniProt Q05941); test: Agonist activity at rat alpha7 nAChR expressed in GH4C1 cells by patch-clamp electrophysiology assay relative to acetylcholine; assay type: cell-based; conditions: GH4-C1
[6] = biological target: T1, Neuronal acetylcholine receptor subunit alpha-7; test: Agonist activity at rat alpha7 nAChR expressed in GH4C1 cells by patch-clamp electrophysiology assay; assay type: cell-based, GH4-C1

Chain of Neuronal acetylcholine receptor; alpha4/beta2 (P09483 whole entry): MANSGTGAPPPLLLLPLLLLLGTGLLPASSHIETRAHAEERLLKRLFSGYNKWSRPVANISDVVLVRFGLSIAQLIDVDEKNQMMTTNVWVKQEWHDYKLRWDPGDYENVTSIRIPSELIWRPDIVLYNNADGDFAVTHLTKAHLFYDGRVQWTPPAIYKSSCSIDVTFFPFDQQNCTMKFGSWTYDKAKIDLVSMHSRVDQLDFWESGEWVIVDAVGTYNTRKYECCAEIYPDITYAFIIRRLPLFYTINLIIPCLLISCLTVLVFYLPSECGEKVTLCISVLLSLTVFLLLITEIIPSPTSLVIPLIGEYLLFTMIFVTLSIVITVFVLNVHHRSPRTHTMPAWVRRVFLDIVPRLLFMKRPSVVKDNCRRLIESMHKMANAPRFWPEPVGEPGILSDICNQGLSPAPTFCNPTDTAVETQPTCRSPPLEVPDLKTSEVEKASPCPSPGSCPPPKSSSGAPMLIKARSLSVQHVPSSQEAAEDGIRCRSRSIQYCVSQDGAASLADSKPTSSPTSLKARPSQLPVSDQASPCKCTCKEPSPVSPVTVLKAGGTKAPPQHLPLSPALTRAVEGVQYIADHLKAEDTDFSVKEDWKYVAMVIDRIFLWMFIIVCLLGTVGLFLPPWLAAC
Chain of Neuronal acetylcholine receptor; alpha4/beta2 (P12390 whole entry): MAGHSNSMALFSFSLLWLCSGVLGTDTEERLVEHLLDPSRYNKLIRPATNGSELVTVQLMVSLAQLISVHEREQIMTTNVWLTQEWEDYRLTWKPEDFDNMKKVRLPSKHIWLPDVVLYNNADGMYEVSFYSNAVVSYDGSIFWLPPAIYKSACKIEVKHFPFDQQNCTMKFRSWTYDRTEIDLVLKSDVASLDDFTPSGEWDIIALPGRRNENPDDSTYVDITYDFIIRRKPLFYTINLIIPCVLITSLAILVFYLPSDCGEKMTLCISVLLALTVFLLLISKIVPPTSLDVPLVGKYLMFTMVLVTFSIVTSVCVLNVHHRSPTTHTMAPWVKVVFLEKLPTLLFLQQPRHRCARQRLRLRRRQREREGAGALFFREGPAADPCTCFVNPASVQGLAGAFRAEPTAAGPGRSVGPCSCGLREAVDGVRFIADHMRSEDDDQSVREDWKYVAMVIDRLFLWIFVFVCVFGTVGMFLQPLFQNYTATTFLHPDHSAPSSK
T1 sequence (Q05941 whole entry): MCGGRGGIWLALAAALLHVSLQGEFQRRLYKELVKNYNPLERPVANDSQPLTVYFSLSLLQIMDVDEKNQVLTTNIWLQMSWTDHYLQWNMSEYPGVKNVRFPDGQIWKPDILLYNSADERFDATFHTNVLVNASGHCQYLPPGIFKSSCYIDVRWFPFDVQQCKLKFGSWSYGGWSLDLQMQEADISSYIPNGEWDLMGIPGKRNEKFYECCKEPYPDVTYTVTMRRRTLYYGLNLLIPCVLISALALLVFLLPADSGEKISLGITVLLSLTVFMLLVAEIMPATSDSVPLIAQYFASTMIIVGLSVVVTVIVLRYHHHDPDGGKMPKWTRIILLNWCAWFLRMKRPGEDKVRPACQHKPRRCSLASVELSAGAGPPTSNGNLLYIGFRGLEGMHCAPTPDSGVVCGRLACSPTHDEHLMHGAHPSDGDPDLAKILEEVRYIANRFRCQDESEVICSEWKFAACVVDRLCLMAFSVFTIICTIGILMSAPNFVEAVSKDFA
Chain of Neuronal acetylcholine receptor; alpha3/beta4 (P04757 whole entry): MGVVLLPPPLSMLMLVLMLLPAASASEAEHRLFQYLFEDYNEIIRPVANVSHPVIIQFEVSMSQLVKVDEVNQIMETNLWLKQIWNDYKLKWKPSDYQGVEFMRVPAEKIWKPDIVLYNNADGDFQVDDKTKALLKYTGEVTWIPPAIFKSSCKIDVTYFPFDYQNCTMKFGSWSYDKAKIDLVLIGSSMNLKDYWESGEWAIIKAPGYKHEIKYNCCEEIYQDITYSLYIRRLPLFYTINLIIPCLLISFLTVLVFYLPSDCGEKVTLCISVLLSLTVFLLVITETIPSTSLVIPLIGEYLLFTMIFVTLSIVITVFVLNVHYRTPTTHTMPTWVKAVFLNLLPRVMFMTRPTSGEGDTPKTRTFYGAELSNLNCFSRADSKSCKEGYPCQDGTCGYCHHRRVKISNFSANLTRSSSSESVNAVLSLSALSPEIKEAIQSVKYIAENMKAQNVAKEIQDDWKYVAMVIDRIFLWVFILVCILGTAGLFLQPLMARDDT
Chain of Neuronal acetylcholine receptor; alpha3/beta4 (P12392 whole entry): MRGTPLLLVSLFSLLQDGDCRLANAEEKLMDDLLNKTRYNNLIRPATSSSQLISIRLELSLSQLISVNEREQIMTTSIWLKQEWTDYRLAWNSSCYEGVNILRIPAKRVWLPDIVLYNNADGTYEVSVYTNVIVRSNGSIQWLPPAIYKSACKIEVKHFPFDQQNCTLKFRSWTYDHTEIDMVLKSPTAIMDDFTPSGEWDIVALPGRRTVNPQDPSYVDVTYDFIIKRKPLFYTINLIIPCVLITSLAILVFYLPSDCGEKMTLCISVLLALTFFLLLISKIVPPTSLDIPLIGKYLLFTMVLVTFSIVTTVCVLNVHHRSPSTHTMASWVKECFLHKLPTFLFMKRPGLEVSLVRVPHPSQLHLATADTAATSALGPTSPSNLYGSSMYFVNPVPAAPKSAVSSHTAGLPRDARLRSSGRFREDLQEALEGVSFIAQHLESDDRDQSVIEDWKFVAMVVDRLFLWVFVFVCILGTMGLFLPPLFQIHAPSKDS
Chain of Neuronal acetylcholine receptor subunit alpha-7 (Rattus norvegicus) (Q05941 whole entry): as the sequence (Q05941 whole entry) above

Ki [1] | Ki [2] | Ki [3] | EC50 [4] | Emax [5] | EC50 [6] | Structure (SMILES)
0.22 µM | > 10 µM | > 10 µM |  |  |  | O=C(CCCCN1CCCCC1)Nc1ccc(-c2cccnc2)cc1
9.33 µM | 313 µM |  |  |  |  | CN1CCN(CCCCC(=O)Nc2ccc(-c3cccnc3)cc2)CC1
2.6 µM | > 10 µM | > 10 µM |  |  |  | O=C(CCCCN1CCOCC1)Nc1cc(-c2ccccc2)[nH]n1
0.19 µM | 2.6 µM | > 10 µM |  |  |  | O=C(CCCCN1CCCCC1)Nc1ccc(-c2ccccc2)cc1
0.41 µM | > 10 µM | > 10 µM |  |  |  | O=C(NCCCCN1CCCCC1)c1ccc(-c2ccccc2)cc1
0.66 µM | > 10 µM | > 50 µM |  |  |  | O=C(CCCCN1CCCCC1)Nc1cc(-c2ccccc2)[nH]n1
3.2 µM | > 10 µM | > 10 µM |  |  |  | CN1C[C@@H]2C[C@H]1CN2CCCCC(=O)Nc1ccc(-c2ccccc2)cc1
4.07 µM | > 10 µM | 0.417 µM |  |  |  | CN1CCN(c2ccc(-c3ccccc3)nn2)CC1
0.034 µM | > 10 µM | > 10 µM | 0.253 µM |  |  | CN1C[C@@H]2C[C@H]1CN2c1ccc(-c2ccccc2)cc1
0.33 µM | > 10 µM | > 10 µM |  |  |  | O=C(CCCCN1CCOCC1)Nc1ccc(-c2ccccn2)cc1
0.085 µM | > 10 µM | > 10 µM | 0.145 µM | 136% | 27.3 µM | O=C(CCCCN1CCOCC1)Nc1ccc(-c2cccnc2F)cc1
1.62 µM | 88.1 µM |  |  |  |  | CN1CCN(CCCCC(=O)Nc2ccc(-c3ccccc3)cc2)CC1
 | > 10 µM | > 10 µM | 0.687 µM | 104% | 42 µM | O=C(CCCCN1CCOCC1)Nc1ccc(-c2cccnc2)cc1
6.1 µM | > 10 µM | > 10 µM |  |  |  | CN1C[C@@H]2C[C@H]1CN2CCCCNC(=O)c1ccc(-c2ccccc2)cc1
5.4 µM | > 100 µM | > 10 µM |  |  |  | CN1CCN(CCCCNC(=O)c2ccc(-c3ccccc3)cc2)CC1
1.4 µM | > 50 µM | > 10 µM |  |  |  | O=C(NCCCCN1CCCCC1)c1ccc(-c2cccnc2)cc1
> 10 µM | > 1000 µM | > 100 µM |  |  |  | c1ccc(-c2ccc(N3CCOCC3)nn2)cc1
0.35 µM | > 10 µM | > 10 µM | 0.522 µM |  |  | O=C(CCCCN1CCOCC1)Nc1ccc(-c2ccncc2)cc1
0.31 µM | > 10 µM | > 10 µM | 0.997 µM |  |  | O=C(CCCCN1CCOCC1)Nc1ccc(-c2ccc3[nH]ccc3c2)cc1

Structure (SMILES) | Ki [1] | Ki [2] | Ki [3] | EC50 [4] | Emax [5] | EC50 [6]
CN1CCN(CCCCC(=O)Nc2cc(-c3ccccc3)[nH]n2)CC1 | > 10 µM | > 10 µM | > 10 µM |  |  | 
O=C(CCCCN1CC2(COC2)C1)Nc1ccc(-c2ccccc2)cc1 | > 10 µM | > 50 µM | > 10 µM |  |  | 
CN1CCN(CCCCNC(=O)c2ccc(-c3cccnc3)cc2)CC1 | > 10 µM | > 10 µM | > 10 µM |  |  | 
CN1CCN(c2ccc(-c3ccccc3)cc2)CC1 | 7.7 µM | > 10 µM | > 10 µM |  |  | 
c1cncc(-c2ccc(N3CCCCC3)cc2)c1 | > 10 µM | > 10 µM | > 10 µM |  |  | 
CN1C[C@@H]2C[C@H]1CN2CCCCC(=O)Nc1ccc(-c2cccnc2)cc1 | > 10 µM | > 100 µM | > 10 µM |  |  | 
c1ccc(-c2ccc(N3CCCCC3)nn2)cc1 | > 10 µM | > 10 µM | > 10 µM |  |  | 
CN1C[C@@H]2C[C@H]1CN2c1ccc(-c2ccccc2)nn1 |  | > 50 µM |  |  |  | 
O=C(CCCCN1CC2(COC2)C1)Nc1ccc(-c2cccnc2)cc1 | > 10 µM | > 50 µM | > 10 µM |  |  | 
CN1C[C@@H]2C[C@H]1CN2CCCCNC(=O)c1ccc(-c2cccnc2)cc1 | > 10 µM | > 10 µM | > 10 µM |  |  | 
O=C(CCCCN1CCOCC1)Nc1ccc(-c2ccccc2)nn1 | > 10 µM | > 10 µM | > 10 µM |  |  | 
c1ccc(-c2ccc(N3CCCCC3)cc2)cc1 | > 10 µM | > 10 µM | > 10 µM |  |  | 
c1cc2cc(-c3ccc(N4CCOCC4)nn3)ccc2[nH]1 | > 10 µM | > 10 µM | > 10 µM |  |  | 
c1ccc(-c2ccc(N3CCOCC3)cc2)cc1 | > 10 µM | > 10 µM | > 10 µM |  |  | 
CN1C[C@@H]2C[C@H]1CN2c1ccc(-c2cccnc2)cc1 | 0.14 µM | > 10 µM | > 10 µM | 0.126 µM |  | 
c1cncc(-c2ccc(N3CCOCC3)cc2)c1 | > 10 µM | > 10 µM |  |  |  | 
CN1CCN(c2ccc(-c3cccnc3)cc2)CC1 | 9.4 µM | > 10 µM | > 10 µM |  |  | 
